In brackets after ≈: the same amount, converted by molar mass.
How the values were obtained:
Assay type in all cases: functional
[1] = tested on: Staphylococcus aureus; assay: Antimicrobial activity against methicillin-susceptible Staphylococcus aureus ATCC 29213 by micro-dilution method
Method in brief: (§1)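 Broth microdilution MIC in cation-adjusted Mueller-Hinton II medium supplemented with 1% Tween-80 (CAMHB-T), needed to disperse the farnesol-type compounds. Compounds tested from 2 to 2048 μg/mL.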

[2] = tested on: Staphylococcus aureus; assay: Potentiation of oxacillin-induced antimicrobial activity against methicillin-resistant Staphylococcus aureus NRS100 at 1000 ug/ml (reference value: oxacillin alone MIC = >256 ug/ml)
[3] = tested on: Staphylococcus aureus; assay: Potentiation of oxacillin-induced antimicrobial activity against methicillin-resistant Staphylococcus aureus NRS123 at 1000 ug/ml relative to oxacillin alone
[4] = tested on: Staphylococcus aureus; assay: Potentiation of ampicillin-induced antimicrobial activity against methicillin-resistant Staphylococcus aureus NRS70 at 1000 ug/ml relative to ampicillin alone
[5] = tested on: Staphylococcus aureus; assay: Potentiation of ampicillin-induced antimicrobial activity against methicillin-susceptible Staphylococcus aureus ATCC 29213 at 1000 ug/ml relative to ampicillin alone
[6] = tested on: Staphylococcus aureus; assay: Potentiation of ampicillin-induced antimicrobial activity against methicillin-resistant Staphylococcus aureus NRS70 relative to untreated ampicillin alone
[7] = tested on: Staphylococcus aureus; assay: Potentiation of ampicillin-induced antimicrobial activity against methicillin-resistant Staphylococcus aureus NRS100 at 1000 ug/ml (reference value: ampicillin alone MIC = 16 ug/ml)
[8] = tested on: Staphylococcus aureus; assay: Potentiation of ampicillin-induced antimicrobial activity against methicillin-resistant Staphylococcus aureus NRS123 at 1000 ug/ml relative to ampicillin alone
[9] = tested on: Staphylococcus aureus; assay: Potentiation of oxacillin-induced antimicrobial activity against methicillin-susceptible Staphylococcus aureus ATCC 29213 at 1000 ug/ml relative to oxacillin alone
[10] = tested on: Staphylococcus aureus; assay: Potentiation of oxacillin-induced antimicrobial activity against methicillin-resistant Staphylococcus aureus NRS70 at 1000 ug/ml (reference value: oxacillin alone MIC = 32 ug/ml)
[11] = tested on: Staphylococcus aureus; assay: Potentiation of ampicillin-induced antimicrobial activity against methicillin-resistant Staphylococcus aureus NRS100 relative to untreated ampicillin alone
[12] = tested on: Staphylococcus aureus; assay: Antimicrobial activity against methicillin-resistant Staphylococcus aureus NRS100 by micro-dilution method; method in brief: as §1
[13] = tested on: Staphylococcus aureus; assay: Potentiation of oxacillin-induced antimicrobial activity against methicillin-resistant Staphylococcus aureus NRS100 at 1000 ug/ml by checkerboard assay
Method in brief: (§2)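 Checkerboard combination of oxacillin with the farnesol-type compound. Synergy scored by the fractional inhibitory concentration index (FICI).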

[14] = tested on: Staphylococcus aureus; assay: Potentiation of oxacillin-induced antimicrobial activity against methicillin-resistant Staphylococcus aureus NRS100 relative to untreated oxacillin alone
[15] = tested on: Staphylococcus aureus; assay: Potentiation of oxacillin-induced antimicrobial activity against methicillin-resistant Staphylococcus aureus NRS70 at 1000 ug/ml by checkerboard assay; method in brief: as §2
[16] = tested on: Staphylococcus aureus; assay: Potentiation of oxacillin-induced antimicrobial activity against methicillin-resistant Staphylococcus aureus NRS100 at 1000 ug/ml relative to oxacillin alone
[17] = tested on: Staphylococcus aureus; assay: Potentiation of oxacillin-induced antimicrobial activity against methicillin-resistant Staphylococcus aureus NRS123 at 1000 ug/ml (reference value: oxacillin alone MIC = 24 ug/ml)
[18] = tested on: Staphylococcus aureus; assay: Potentiation of ampicillin-induced antimicrobial activity against methicillin-resistant Staphylococcus aureus NRS123 at 1000 ug/ml (reference value: ampicillin alone MIC = 12 ug/ml)
[19] = tested on: Staphylococcus aureus; assay: Potentiation of ampicillin-induced antimicrobial activity against methicillin-susceptible Staphylococcus aureus ATCC 29213 at 1000 ug/ml (reference value: ampicillin alone MIC = 0.5 ug/ml)
[20] = tested on: Staphylococcus aureus; assay: Potentiation of ampicillin-induced antimicrobial activity against methicillin-resistant Staphylococcus aureus NRS70 at 1000 ug/ml (reference value: ampicillin alone MIC = 16 ug/ml)
[21] = tested on: Staphylococcus aureus; assay: Antimicrobial activity against methicillin-resistant Staphylococcus aureus NRS123 by micro-dilution method; method in brief: as §1
[22] = tested on: Staphylococcus aureus; assay: Antimicrobial activity against methicillin-resistant Staphylococcus aureus NRS70 by micro-dilution method; method in brief: as §1
[23] = tested on: Staphylococcus aureus; assay: Potentiation of oxacillin-induced antimicrobial activity against methicillin-susceptible Staphylococcus aureus ATCC 29213 at 1000 ug/ml (reference value: oxacillin alone MIC = 0.4 ug/ml)
[24] = tested on: Staphylococcus aureus; assay: Potentiation of oxacillin-induced antimicrobial activity against methicillin-resistant Staphylococcus aureus NRS70 relative to untreated oxacillin alone
[25] = tested on: Staphylococcus aureus; assay: Potentiation of ampicillin-induced antimicrobial activity against methicillin-resistant Staphylococcus aureus NRS100 at 1000 ug/ml relative to ampicillin alone
[26] = tested on: Staphylococcus aureus; assay: Potentiation of oxacillin-induced antimicrobial activity against methicillin-resistant Staphylococcus aureus NRS70 at 1000 ug/ml relative to oxacillin alone
[27] = tested on: Staphylococcus aureus; assay: Potentiation of ampicillin-induced antimicrobial activity against methicillin-susceptible Staphylococcus aureus ATCC 29213 at 256 ug/ml relative to ampicillin alone
[28] = tested on: Staphylococcus aureus; assay: Potentiation of oxacillin-induced antimicrobial activity against methicillin-resistant Staphylococcus aureus NRS100 at 128 ug/ml (reference value: oxacillin alone MIC = >256 ug/ml)
[29] = tested on: Staphylococcus aureus; assay: Potentiation of ampicillin-induced antimicrobial activity against methicillin-resistant Staphylococcus aureus NRS100 at 128 ug/ml (reference value: ampicillin alone MIC = 16 ug/ml)
[30] = tested on: Staphylococcus aureus; assay: Potentiation of oxacillin-induced antimicrobial activity against methicillin-susceptible Staphylococcus aureus ATCC 29213 at 256 ug/ml relative to oxacillin alone
[31] = tested on: Staphylococcus aureus; assay: Potentiation of ampicillin-induced antimicrobial activity against methicillin-resistant Staphylococcus aureus NRS123 at 256 ug/ml relative to ampicillin alone
[32] = tested on: Staphylococcus aureus; assay: Potentiation of ampicillin-induced antimicrobial activity against methicillin-resistant Staphylococcus aureus NRS70 at 128 ug/ml (reference value: ampicillin alone MIC = 16 ug/ml)
[33] = tested on: Staphylococcus aureus; assay: Potentiation of oxacillin-induced antimicrobial activity against methicillin-resistant Staphylococcus aureus NRS123 at 256 ug/ml (reference value: oxacillin alone MIC = 24 ug/ml)
[34] = tested on: Staphylococcus aureus; assay: Potentiation of oxacillin-induced antimicrobial activity against methicillin-resistant Staphylococcus aureus NRS100 at 128 ug/ml by checkerboard assay; method in brief: as §2
[35] = tested on: Staphylococcus aureus; assay: Potentiation of oxacillin-induced antimicrobial activity against methicillin-susceptible Staphylococcus aureus ATCC 29213 at 256 ug/ml (reference value: oxacillin alone MIC = 0.4 ug/ml)
[36] = tested on: Staphylococcus aureus; assay: Potentiation of ampicillin-induced antimicrobial activity against methicillin-susceptible Staphylococcus aureus ATCC 29213 at 256 ug/ml (reference value: ampicillin alone MIC = 0.5 ug/ml)
[37] = tested on: Staphylococcus aureus; assay: Potentiation of oxacillin-induced antimicrobial activity against methicillin-resistant Staphylococcus aureus NRS70 at 128 ug/ml by checkerboard assay; method in brief: as §2
[38] = tested on: Staphylococcus aureus; assay: Potentiation of ampicillin-induced antimicrobial activity against methicillin-resistant Staphylococcus aureus NRS70 at 128 ug/ml relative to ampicillin alone
[39] = tested on: Staphylococcus aureus; assay: Potentiation of oxacillin-induced antimicrobial activity against methicillin-resistant Staphylococcus aureus NRS70 at 128 ug/ml relative to oxacillin alone
[40] = tested on: Staphylococcus aureus; assay: Potentiation of oxacillin-induced antimicrobial activity against methicillin-resistant Staphylococcus aureus NRS70 at 128 ug/ml (reference value: oxacillin alone MIC = 32 ug/ml)
[41] = tested on: Staphylococcus aureus; assay: Potentiation of ampicillin-induced antimicrobial activity against methicillin-resistant Staphylococcus aureus NRS100 at 128 ug/ml relative to ampicillin alone
[42] = tested on: Staphylococcus aureus; assay: Potentiation of ampicillin-induced antimicrobial activity against methicillin-resistant Staphylococcus aureus NRS123 at 256 ug/ml (reference value: ampicillin alone MIC = 12 ug/ml)
[43] = tested on: Staphylococcus aureus; assay: Potentiation of oxacillin-induced antimicrobial activity against methicillin-resistant Staphylococcus aureus NRS123 at 256 ug/ml relative to oxacillin alone

CC(C)=CCC/C(C)=C/CC/C(C)=C/CO [FARNESOL]
MIC [1]: 2050 µg/mL (≈ 9.21 mM)
MIC [2]: 8 µg/mL
fold change (FC) [3]: 12
fold change (FC) [4]: 4
fold change (FC) [5]: 1
fold change (FC) [6]: 256
MIC [7]: 4 µg/mL
fold change (FC) [8]: 4
fold change (FC) [9]: 0.8
MIC [10]: 12 µg/mL
fold change (FC) [11]: 24
MIC [12]: 2050 µg/mL (≈ 9.21 mM)
fractional inhibitory concentration index (FICI) [13]: 0.53 - 1.13
fold change (FC) [14]: >64
fractional inhibitory concentration index (FICI) [15]: 0.53 - 1.13
fold change (FC) [16]: >32
MIC [17]: 2 µg/mL
MIC [18]: 3 µg/mL
MIC [19]: 0.5 µg/mL
MIC [20]: 4 µg/mL
MIC [21]: 2050 µg/mL (≈ 9.21 mM)
MIC [22]: 2050 µg/mL (≈ 9.21 mM)
MIC [23]: 0.5 µg/mL
fold change (FC) [24]: 96
fold change (FC) [25]: 4
fold change (FC) [26]: 2.7

CC(C)=CCC/C(C)=C/CC/C(C)=C/CN
fold change (FC) [27]: 2.5
MIC [1]: 512 µg/mL (≈ 2.31 mM)
MIC [28]: > 256 µg/mL
MIC [29]: 8 µg/mL
fold change (FC) [30]: 0.8
MIC [12]: 256 µg/mL (≈ 1.16 mM)
fold change (FC) [31]: 12
MIC [32]: 16 µg/mL
MIC [33]: 0.75 µg/mL
fractional inhibitory concentration index (FICI) [34]: 0.53 - 1.13
MIC [35]: 0.5 µg/mL
MIC [36]: 0.2 µg/mL
MIC [21]: 512 µg/mL (≈ 2.31 mM)
fractional inhibitory concentration index (FICI) [37]: 0.53 - 1.13
MIC [22]: 256 µg/mL (≈ 1.16 mM)
fold change (FC) [38]: 1
fold change (FC) [39]: 1
MIC [40]: 32 µg/mL
fold change (FC) [41]: 2
MIC [42]: 1 µg/mL
fold change (FC) [43]: 32
